How the values were obtained:
S. aureus USA300 [1] = test: Membrane depolarization, DiBAC4; type: cell-based, Staphylococcus aureus; settings: S. aureus USA300, treated at 12.5 μM, DiBAC4(3) fluorescence; Triton X-100 (0.1%) positive control
[2] = system: S. aureus USA300 biofilms; test: Disruption of 24 h established biofilms, XTT; type: cell-based, Staphylococcus aureus; settings: 24 h preformed S. aureus USA300 biofilms, 24 h treatment in TSB
In short: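 Exponential-phase TSB culture at 10^5 CFU/mL grew 24 h at 37°C to form biofilms. Plankton was removed with a PBS wash. Biofilms took 10× peptide diluted in fresh TSB for 24 h at 37°C, were washed, then got XTT in TSB for 2 h at 37°C. A450 was blanked on media plus XTT. Growth was expressed as % of untreated biofilm wells.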

[3] = system: E. coli ATCC 25922 biofilms; test: Disruption of 24 h established biofilms, XTT; type: cell-based, Escherichia coli; settings: 24 h preformed E. coli ATCC 25922 biofilms
S. aureus USA300 [4] = test: Membrane permeation, propidium iodide; type: cell-based, Staphylococcus aureus; settings: S. aureus USA300, peptides at 3.12 μM, 10 mM PBS, 37°C, read for 2 h
In short: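 Cells were suspended in 10 mM PBS at final OD600 ~0.1 with propidium iodide and serially diluted 10× peptide. They were held at 37°C shaking at 100 rpm. Fluorescence (ex 584/em 620 nm) was read every 5 min for 2 h. Plots used averages of duplicate experiments.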

E. coli ML-35p = test: Outer and inner membrane permeabilization; type: cell-based, Escherichia coli; settings: peptides at 6.25 μM, absorbance for 40 min
In short: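 Cells came from a single colony grown overnight in TSB at 37°C and were washed three times in PBS. They were diluted to ~10^6 CFU/mL in PBS containing 0.3 mg/mL TSB. Peptide was 0 to 12.5 μM, with 30 μM nitrocefin or 2.5 mM ONPG per well. Absorbance at 490 and 420 nm was followed for 40 min at 37°C.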

S. aureus USA300 [5] = settings: ref [10]; cited from earlier work
E. coli = settings: ref [50], [10]; cited from earlier work

For `CCCCCCCCCC(=O)N[C@@H](Cc1c[nH]c2ccccc12)C(=O)N[C@H](CC(N)=O)C(=O)N[C@@H](CC(=O)O)C(=O)N[C@@H]1C(=O)NCC(=O)N[C@@H](CCCN)C(=O)N[C@@H](CC(=O)O)C(=O)N[C@H](C)C(=O)N[C@@H](CC(=O)O)C(=O)NCC(=O)N[C@H](CO)C(=O)N[C@@H]([C@H](C)CC(=O)O)C(=O)N[C@@H](CC(=O)c2ccccc2N)C(=O)O[C@@H]1C` [daptomycin], the Membrane depolarization (S. aureus USA300 [1]) was “very weak” and the “Concentration that essentially eliminated biofilms” value [2] was 6.25 µM.

With `CO[C@H]1/C=C/O[C@@]2(C)Oc3c(C)c(O)c4c(O)c(cc(O)c4c3C2=O)NC(=O)/C(C)=C\C=C\[C@H](C)[C@H](O)[C@@H](C)[C@@H](O)[C@@H](C)[C@H](OC(C)=O)[C@@H]1C` [rifamycin] the Antibiofilm effect [3] was “ineffective”.

For `NC[C@H]1O[C@H](O[C@H]2[C@H](O)[C@@H](O[C@H]3O[C@H](CO)[C@@H](O)[C@H](N)[C@H]3O)[C@H](N)C[C@@H]2N)[C@H](N)C[C@@H]1O` [tobramycin], the “Membrane permeation (propidium iodide fluorescence)” value (S. aureus USA300 [4]) was “unable to damage bacterial membranes”.

For `CN[C@H](CC(C)C)C(=O)N[C@H]1C(=O)N[C@@H](CC(N)=O)C(=O)N[C@H]2C(=O)N[C@H]3C(=O)N[C@H](C(=O)N[C@H](C(=O)O)c4cc(O)cc(O)c4-c4cc3ccc4O)[C@H](O)c3ccc(c(Cl)c3)Oc3cc2cc(c3O[C@@H]2O[C@H](CO)[C@@H](O)[C@H](O)[C@H]2O[C@H]2C[C@](C)(N)[C@H](O)[C@H](C)O2)Oc2ccc(cc2Cl)[C@H]1O` [vancomycin], the “Outer membrane permeation (β-lactamase, nitrocefin)” value (E. coli ML-35p) was “unable to”.

In the case of GFKRlVQRlKDFlRKLV-amide [GF-17d3], the “Activity against S. aureus USA300” value (S. aureus USA300 [5]) is listed as “not active” and the “Activity against E. coli in the presence of chymotrypsin” value (E. coli) is listed as “active”.

Reference: publication PMC6689428 (Biochimica et biophysica acta. Biomembranes, 2019)
